Laboratory results as given in ChEMBL document CHEMBL1287679, “Tuning hydrophobicity of highly cationic tetradecameric Gramicidin S analogues using adamantane amino acids” (Bioorg Med Chem, 2010).
In brackets after ≈: the same amount, converted by molar mass.

How the values were obtained:
[1] = system: Enterococcus faecalis; experiment: Antimicrobial activity against Enterococcus faecalis ATCC 29212 by broth dilution method; assay type: functional
Summary of the method: (§1)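 Stored at −70 °C, grown at 35 °C on Columbia sheep-blood agar, then suspended in physiological saline to OD 0.1 AU at 595 nm and diluted 100× in saline. 2 µL inoculum was added to 50 µL cation-adjusted Mueller Hinton II broth. Peptides in methanol (4 g/L stock) were diluted in water, then two-fold in broth (64–1 mg/L). Incubation was 35 °C for 24–48 h. MIC is the lowest concentration inhibiting growth.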

[2] = system: Staphylococcus aureus; experiment: Antimicrobial activity against methicillin-resistant Staphylococcus aureus N133 by broth dilution method; assay type: functional
Summary of the method: (§2)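 Frozen (−70 °C) stocks grown at 35 °C on Columbia sheep-blood agar, suspended in physiological saline to OD595 0.1, diluted 100×; 2 µL inoculum into 50 µL cation-adjusted Mueller Hinton II broth in 96-well plates. Peptides dissolved in methanol (4 g/L), diluted in water, two-fold serial dilutions in broth (64–1 mg/L). Incubation at 35 °C, 24–48 h; MIC = lowest concentration inhibiting growth.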

[3] = Therapeutic index, concentration required to achieve 100% hemolysis in erythrocyte to MIC for Staphylococcus aureus ATCC 29213; conditions: erythrocytes; read-out: Ratio
Summary of the method: (§3)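 Therapeutic index was taken as the concentration for 100% haemolysis divided by MIC for the given strain.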

[4] = system: Pseudomonas aeruginosa; experiment: Antimicrobial activity against Pseudomonas aeruginosa ATCC 27853 by broth dilution method; assay type: functional; summary of the method: as §1
[5] = system: Staphylococcus aureus; experiment: Antimicrobial activity against methicillin-resistant Staphylococcus aureus ATCC 49775 by broth dilution method; assay type: functional; summary of the method: as §2
[6] = system: Staphylococcus aureus; experiment: Antimicrobial activity against community acquired methicillin-resistant Staphylococcus aureus isolate 1110301146 by broth dilution method; assay type: functional; summary of the method: as §2
[7] = system: Staphylococcus aureus; experiment: Antimicrobial activity against methicillin-resistant Staphylococcus aureus ATCC 43300 by broth dilution method; assay type: functional; summary of the method: as §2
[8] = system: Staphylococcus aureus; experiment: Antimicrobial activity against methicillin-resistant Staphylococcus aureus N229 by broth dilution method; assay type: functional; summary of the method: as §2
[9] = system: Staphylococcus aureus; experiment: Antimicrobial activity against methicillin-resistant Staphylococcus aureus isolate 1110301981 by broth dilution method; assay type: functional; summary of the method: as §2
[10] = system: Staphylococcus epidermidis; experiment: Antimicrobial activity against Staphylococcus epidermidis ATCC 12228 by broth dilution method; assay type: functional; summary of the method: as §1
[11] = system: Escherichia coli; experiment: Antimicrobial activity against Escherichia coli ATCC 25922 by broth dilution method; assay type: functional; summary of the method: as §1
[12] = system: Staphylococcus aureus; experiment: Antimicrobial activity against Staphylococcus aureus ATCC 29213 by broth dilution method; assay type: functional; summary of the method: as §2
[13] = Toxicity in Erythrocyte assessed as concentration required to achieve 100% hemolysis after 4 hrs; assay type: cell-based
Summary of the method: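 Heparinized fresh blood was centrifuged (1000g, 10 min, 10 °C). Erythrocytes were washed three times in 0.85% saline and diluted to a 1/25 packed volume. Peptides were prepared as a 1.5 mM stock in 30% DMSO/0.5 mM saline and serially two-fold diluted in triplicate rows. 1% Triton-X served as the full-lysis control. Incubation was 37 °C for 4 h, then centrifugation; supernatant was read. Value is the concentration giving 100% lysis.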

[14] = system: Bacillus cereus; experiment: Antimicrobial activity against Bacillus cereus ATCC 11778 by broth dilution method; assay type: functional; summary of the method: as §1
[15] = Therapeutic index, concentration required to achieve 100% hemolysis in erythrocyte to MIC for Escherichia coli ATCC 25922; conditions: erythrocytes; summary of the method: as §3

Structure (SMILES) | MIC [1] [µg/mL] | MIC [2] [µg/mL] | selectivity ratio [3] | MIC [4] [µg/mL] | MIC [5] [µg/mL] | MIC [6] [µg/mL] | MIC [7] [µg/mL] | MIC [8] [µg/mL] | MIC [9] [µg/mL] | MIC [10] [µg/mL] | MIC [11] [µg/mL] | MIC [12] [µg/mL] | Activity [13] [µM] | MIC [14] [µg/mL] | selectivity ratio [15]
CC(C)C[C@@H]1NC(=O)[C@H](CCCN)NC(=O)[C@H](C(C)C)NC(=O)[C@H](CCCN)NC(=O)[C@@H]2CCCN2C(=O)[C@@H](Cc2ccccc2)NC(=O)[C@H](CCCN)NC(=O)[C@H](CC23CC4CC(CC(C4)C2)C3)NC(=O)[C@H](CCCN)NC(=O)[C@H](C23CC4CC(CC(C4)C2)C3)NC(=O)[C@H](CCCN)NC(=O)[C@@H]2CCCN2C(=O)[C@@H](Cc2ccccc2)NC(=O)[C@H](CCCN)NC1=O | 8 (≈ 4.49 µM) | 16 (≈ 8.98 µM) | 3.9 | 8 (≈ 4.49 µM) | 16 (≈ 8.98 µM) | 16 (≈ 8.98 µM) | 16 (≈ 8.98 µM) | 16 (≈ 8.98 µM) | 16 (≈ 8.98 µM) | 4 (≈ 2.24 µM) | 16 (≈ 8.98 µM) | 8 (≈ 4.49 µM) | 31.3 | 1 (≈ 0.561 µM) | 3.9
CC(C)C[C@@H]1NC(=O)[C@H](CCCN)NC(=O)[C@H](C23CC4CC(CC(C4)C2)C3)NC(=O)[C@H](CCCN)NC(=O)[C@@H]2CCCN2C(=O)[C@@H](Cc2ccccc2)NC(=O)[C@H](CCCN)NC(=O)[C@H](CC(C)C)NC(=O)[C@H](CCCN)NC(=O)[C@H](C23CC4CC(CC(C4)C2)C3)NC(=O)[C@H](CCCN)NC(=O)[C@@H]2CCCN2C(=O)[C@@H](Cc2ccccc2)NC(=O)[C@H](CCCN)NC1=O | 8 (≈ 4.49 µM) | 8 (≈ 4.49 µM) | 3.9 | 16 (≈ 8.98 µM) | 8 (≈ 4.49 µM) | 8 (≈ 4.49 µM) | 8 (≈ 4.49 µM) | 8 (≈ 4.49 µM) | 8 (≈ 4.49 µM) | 8 (≈ 4.49 µM) | 16 (≈ 8.98 µM) | 8 (≈ 4.49 µM) | 31.3 | 2 (≈ 1.12 µM) | 2
CC(C)C[C@@H]1NC(=O)[C@H](CCCN)NC(=O)[C@H](C23CC4CC(CC(C4)C2)C3)NC(=O)[C@H](CCCN)NC(=O)[C@@H]2CCCN2C(=O)[C@@H](Cc2ccccc2)NC(=O)[C@H](CCCN)NC(=O)[C@H](CC23CC4CC(CC(C4)C2)C3)NC(=O)[C@H](CCCN)NC(=O)[C@H](C(C)C)NC(=O)[C@H](CCCN)NC(=O)[C@@H]2CCCN2C(=O)[C@@H](Cc2ccccc2)NC(=O)[C@H](CCCN)NC1=O | 16 (≈ 8.98 µM) | 32 (≈ 18 µM) | 3.9 | 16 (≈ 8.98 µM) | 16 (≈ 8.98 µM) | 16 (≈ 8.98 µM) | 16 (≈ 8.98 µM) | 16 (≈ 8.98 µM) | 16 (≈ 8.98 µM) | 4 (≈ 2.24 µM) | 16 (≈ 8.98 µM) | 8 (≈ 4.49 µM) | 31.3 | 4 (≈ 2.24 µM) | 2
CC(C)[C@@H]1NC(=O)[C@H](CCCN)NC(=O)[C@@H]2CCCN2C(=O)[C@@H](Cc2ccccc2)NC(=O)[C@H](CCCN)NC(=O)[C@H](CC23CC4CC(CC(C4)C2)C3)NC(=O)[C@H](CCCN)NC(=O)[C@H](C(C)C)NC(=O)[C@H](CCCN)NC(=O)[C@@H]2CCCN2C(=O)[C@@H](Cc2ccccc2)NC(=O)[C@H](CCCN)NC(=O)[C@H](CC23CC4CC(CC(C4)C2)C3)NC(=O)[C@H](CCCN)NC1=O | 8 (≈ 4.49 µM) | 8 (≈ 4.49 µM) | 3.9 | 8 (≈ 4.49 µM) | 8 (≈ 4.49 µM) | 8 (≈ 4.49 µM) | 8 (≈ 4.49 µM) | 8 (≈ 4.49 µM) | 8 (≈ 4.49 µM) | 8 (≈ 4.49 µM) | 32 (≈ 18 µM) | 8 (≈ 4.49 µM) | 31.3 | 8 (≈ 4.49 µM) | 3.9
CC(C)[C@@H]1NC(=O)[C@H](CCCN)NC(=O)[C@@H]2CCCN2C(=O)[C@@H](Cc2ccccc2)NC(=O)[C@H](CCCN)NC(=O)[C@H](CC23CC4CC(CC(C4)C2)C3)NC(=O)[C@H](CCCN)NC(=O)[C@H](C23CC4CC(CC(C4)C2)C3)NC(=O)[C@H](CCCN)NC(=O)[C@@H]2CCCN2C(=O)[C@@H](Cc2ccccc2)NC(=O)[C@H](CCCN)NC(=O)[C@H](CC23CC4CC(CC(C4)C2)C3)NC(=O)[C@H](CCCN)NC1=O | 8 (≈ 4.27 µM) | 16 (≈ 8.54 µM) | 1 | 16 (≈ 8.54 µM) | 16 (≈ 8.54 µM) | 32 (≈ 17.1 µM) | 16 (≈ 8.54 µM) | 16 (≈ 8.54 µM) | 16 (≈ 8.54 µM) | 4 (≈ 2.13 µM) | 32 (≈ 17.1 µM) | 16 (≈ 8.54 µM) | 15.6 | 4 (≈ 2.13 µM) | 1
